According to PubChem BioAssay:
Active and inactive are the calls of the source. Unless noted, no stated cut-off is given here; in the data, active means inhibition above about 30%; inactive means the rest.

How the values were obtained:
[1] = Her2 expression decrease, cell viability multiplex – SKBR3 breast tumor cells, AlphaScreen, ATP viability, primary screen (AID 461;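 active means Her2 level under about 52% in both replicate screens, with viability over 70% of control, limit read from the data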;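 on Her2 level: lower value means less Her2 protein in the cells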;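 on viability: percent of carrier control wells set as 100% viability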); settings: SKBR3 Her2 protein level, 18-24 h, measured here: SKBR3 viability, ATP luminescence, at 10 µM
[2] = biological target: Receptor tyrosine-protein kinase erbB-2 (Homo sapiens) (UniProt P04626); assay: as above; settings: 18-24 h, at 10 µM, stronger effect = lower value
[3] = reduced viability of SK-BR-3 breast cancer cells – cell-based, 24 h, human, pilot screen (AID 572;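 active means viability at or below 10% of carrier control in both of two separate runs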;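 further: compound exposure lasted between 18 and 24 h rather than exactly 24 h; 100% = carrier-treated control wells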); settings: SK-BR-3 viability, CellTiter-Glo luminescence, at 10 µM, stronger effect = lower value
[4] = HUVEC growth inhibition – cell-based, human, primary screen (AID 575;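 active means viability at or below 30% in both replicate assays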;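 further: 100% = median of untreated cell wells with 0.1% DMSO on each plate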); settings: HUVEC proliferation, CellTiter-Glo luminescence, 72 h; at 10 µM; stronger effect = lower value
How it was run: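 Material: primary human umbilical vein endothelial cells / Schedule: 72 h exposure, 37 °C, 5% CO2, 30 min RT equilibration / Signal: ATP-based CellTiter-Glo luminescent read / Read-out basis: percent of median DMSO-control luminescence / Control set: 32 DMSO-only cell-control wells (high), 32 MePR drug-control wells (low) per plate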

[5] = H69AR cell proliferation blockers – human, duplicate replicates, primary screen (AID 580;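 active means viability at or under a set limit in both replicates, limit being median viability minus 3 SD, cut at about 48% in these data, passing the limit was not always enough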;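 further: 100% = mean luminescence of untreated wells and 0% = no signal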); settings: H69AR lung tumor cells viability, ATP luminescence, 72 h; at 10 µM; stronger effect = lower value
[6] = MRP1 drug-resistance reversers in H69AR cells – cell-based, doxorubicin co-treatment, pilot screen (AID 601;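 active means viability loss from added drug above about 55%, and viability with drug at most 40%, in both replicates, limit read from the data, passing the limit was not always enough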); settings: CellTiter-Glo, 72 h, at 10 µM; for differential viability (reversal): stronger effect = higher value
[7] = yeast transport mutant growth inhibition pilot in 384-well plates, post-Golgi transport modulator project (AID 636; in the data active means inhibition above about 31%); settings: absorbance 615 nm, about 18 h, stronger effect = higher value
[8] = growth suppression of yeast trafficking mutant, preliminary HTS, modulators of trafficking downstream of Golgi apparatus project, 1536-format plate, OD 615 nm (AID 637); settings: yeast transport mutant growth, absorbance 615 nm, 18 h; stronger effect = higher value
[9] = H69AR cells + 2 uM doxorubicin, measured here: viability with 2 uM doxorubicin, stronger effect = lower value
[10] = H69AR cells, compound alone cytotoxicity

Chain of Receptor tyrosine-protein kinase erbB-2 (Homo sapiens) (P04626 whole entry, looked up): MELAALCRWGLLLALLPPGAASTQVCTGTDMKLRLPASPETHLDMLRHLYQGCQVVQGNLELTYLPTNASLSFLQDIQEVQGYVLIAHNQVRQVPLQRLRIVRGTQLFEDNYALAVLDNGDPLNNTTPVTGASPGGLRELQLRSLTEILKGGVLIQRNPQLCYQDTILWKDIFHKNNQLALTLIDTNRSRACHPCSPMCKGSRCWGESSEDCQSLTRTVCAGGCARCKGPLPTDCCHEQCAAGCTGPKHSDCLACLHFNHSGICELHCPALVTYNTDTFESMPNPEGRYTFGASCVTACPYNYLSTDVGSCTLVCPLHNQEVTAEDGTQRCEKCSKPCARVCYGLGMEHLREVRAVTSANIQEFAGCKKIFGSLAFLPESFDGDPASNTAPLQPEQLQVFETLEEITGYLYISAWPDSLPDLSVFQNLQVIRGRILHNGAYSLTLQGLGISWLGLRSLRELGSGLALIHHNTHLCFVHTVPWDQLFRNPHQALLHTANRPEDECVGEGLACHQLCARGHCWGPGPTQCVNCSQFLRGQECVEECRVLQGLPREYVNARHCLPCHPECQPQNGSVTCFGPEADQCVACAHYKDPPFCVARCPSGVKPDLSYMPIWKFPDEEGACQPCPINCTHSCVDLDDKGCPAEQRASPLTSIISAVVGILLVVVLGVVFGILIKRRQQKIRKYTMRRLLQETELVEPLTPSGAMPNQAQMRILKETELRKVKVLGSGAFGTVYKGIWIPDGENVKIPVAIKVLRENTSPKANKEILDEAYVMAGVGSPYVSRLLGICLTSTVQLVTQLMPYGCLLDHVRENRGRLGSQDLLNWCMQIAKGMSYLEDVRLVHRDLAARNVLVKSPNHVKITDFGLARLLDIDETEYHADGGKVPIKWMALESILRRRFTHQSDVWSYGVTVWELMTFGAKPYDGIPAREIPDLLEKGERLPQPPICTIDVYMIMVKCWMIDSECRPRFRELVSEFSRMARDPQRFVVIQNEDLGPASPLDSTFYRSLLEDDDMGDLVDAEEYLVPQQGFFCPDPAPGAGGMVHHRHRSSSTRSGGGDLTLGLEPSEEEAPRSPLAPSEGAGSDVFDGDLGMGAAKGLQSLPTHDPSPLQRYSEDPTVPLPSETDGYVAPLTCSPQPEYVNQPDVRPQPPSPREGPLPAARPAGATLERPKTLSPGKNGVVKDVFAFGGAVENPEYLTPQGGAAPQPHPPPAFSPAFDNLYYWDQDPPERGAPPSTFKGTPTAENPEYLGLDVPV

| Compound | viability [1] [%] | Her2 level [2] | viability [3] | viability [4] | viability [5] | differential viability (reversal) ([6]; H69AR cells + 2 uM doxorubicin) | viability [6, 9] [%] | viability [6, 10] [%] | inhibition [7] | inhibition [8] |
| --- | --- | --- | --- | --- | --- | --- | --- | --- | --- | --- |
| Cc1ccc(C(=O)CCC2CCCC2=O)cc1 (stereo not given) | 90.5 | 102% (inactive) | 90.5% (inactive) | 111% (inactive) | 89% (inactive) | 0.57% (inactive) | 88.4 | 89 | -4.73% (inactive) | -2.67% (inactive) |
| CCCc1cc(=O)n2[nH]c(-c3ccc(Br)cc3)cc2n1 | 90.5 | 71.5% (inactive) | 90.5% (inactive) | 56.2% (inactive) | 73.1% (inactive) | -15.6% (inactive) | 88.7 | 73.1 | -2.76% (inactive) | -1.9% (inactive) |
| CC(=O)CCc1c(C)[nH]c2ccccc2c1=O | 88.5 | 118% (inactive) | 88.5% (inactive) | 99.1% (inactive) | 93.2% (inactive) | 0.225% (inactive) | 93 | 93.2 | 5.84% (inactive) | 13.1% (inactive) |
| CCCCCCn1c(SCCCC)nc2c1c(=O)[nH]c(=O)n2C | 93.5 | 99% (inactive) | 93.5% (inactive) | 72.7% (inactive) | 88.2% (inactive) | 0.76% (inactive) | 87.5 | 88.2 | -5.07% (inactive) | -5% (inactive) |
| CC1=C/C(=C/N(C)c2ccccc2)C(=O)S1 | 109 | 94% (inactive) | 109% (inactive) | 79.7% (inactive) | 89.3% (inactive) | 4.12% (inactive) | 85.2 | 89.3 | 0.41% (inactive) | -3.49% (inactive) |
| Cc1nnc(SCc2cn3ccsc3n2)n(N)c1=O | 95.5 | 81.5% (inactive) | 95.5% (inactive) | 95% (inactive) | 86.5% (inactive) | -4.16% (inactive) | 90.7 | 86.5 | 0.26% (inactive) | 21.3% (inactive) |
| CC(Sc1nnnn1-c1ccccc1)C(=O)Nc1ccc(Cl)cn1 (stereo not given) | 87.5 | 89% (inactive) | 87.5% (inactive) | 73.9% (inactive) | 92.7% (inactive) | 6.54% (inactive) | 86.1 | 92.7 | -2.76% (inactive) | 5.4% (inactive) |
| CC(C)OC(=O)CN1C(=O)C(C)(C)Oc2ccc(C(=O)NC3CC3)cc21 | 96 | 92.5% (inactive) | 96% (inactive) | 93.1% (inactive) | 91.6% (inactive) | -2.77% (inactive) | 94.3 | 91.6 | -3.2% (inactive) | 1.94% (inactive) |
| Cc1cc(C(=O)CSc2nc3ccccc3[nH]2)c(C)n1C | 100 | 86% (inactive) | 100% (inactive) | 120% (inactive) | 94.4% (inactive) | 12.8% (inactive) | 81.6 | 94.4 | -4.93% (inactive) | -8.36% (inactive) |
| COc1ccc(N2CCN(c3ccc(NC(=O)C4CCCCC4)cc3C#N)CC2)cc1 | 98 | 84% (inactive) | 98% (inactive) | 78.6% (inactive) | 93% (inactive) | 2.67% (inactive) | 90.4 | 93 | -1.76% (inactive) | -2.22% (inactive) |
| O=C(CSc1ncn[nH]1)c1ccco1 | 120 | 92% (inactive) | 120% (inactive) | 95.9% (inactive) | 94.7% (inactive) | -3.81% (inactive) | 98.5 | 94.7 | -1.56% (inactive) | 0.33% (inactive) |
| CC(C)(C)NC(=O)Nc1ccccc1C(N)=O | 110 | 108% (inactive) | 110% (inactive) | 103% (inactive) | 110% (inactive) | 7.05% (inactive) | 103 | 110 | -2.27% (inactive) | -5% (inactive) |
| O=C(O)CN1C(=O)CNC1=O | 98 | 93.5% (inactive) | 98% (inactive) | 99.2% (inactive) | 97.6% (inactive) | 2.41% (inactive) | 95.2 | 97.6 | -4.86% (inactive) | 7.21% (inactive) |
| COc1ccc(-n2c(SCCC(=O)O)nnc2-c2ccncc2)cc1 | 96 | 96% (inactive) | 96% (inactive) | 97% (inactive) | 96.7% (inactive) | 0.675% (inactive) | 96.1 | 96.7 | -3.42% (inactive) | 0.32% (inactive) |
| CCOC(=O)N1CCN(C(=O)CSc2ncnc3ccccc23)CC1 | 92 | 96% (inactive) | 92% (inactive) | 87.2% (inactive) | 89.1% (inactive) | 14.9% (inactive) | 74.1 | 89.1 | -1.33% (inactive) | 0.33% (inactive) |
| CCn1c(=S)ccc2ccc(OC)cc21 | 88.5 | 114% (inactive) | 88.5% (inactive) | 98.7% (inactive) | 101% (inactive) | 13.2% (inactive) | 87.6 | 101 | -5.14% (inactive) | -7.46% (inactive) |

| Compound | viability [1] [%] | Her2 level [2] | viability [3] | viability [4] | viability [5] | differential viability (reversal) ([6]; H69AR cells + 2 uM doxorubicin) | viability [6, 9] [%] | viability [6, 10] [%] | inhibition [7] | inhibition [8] |
| --- | --- | --- | --- | --- | --- | --- | --- | --- | --- | --- |
| O=c1c(F)cn(C2CCCO2)c(=O)n1Cc1c(F)cccc1Cl (stereo not given) | 94.5 | 94% (inactive) | 94.5% (inactive) | 92.8% (inactive) | 91.1% (inactive) | -2.1% (inactive) | 93.2 | 91.1 | -0.13% (inactive) | -8.39% (inactive) |
| CCOC(=O)N1CCN(C(=O)CN2C(=O)COc3ccc(C)cc32)CC1 | 98 | 94.5% (inactive) | 98% (inactive) | 95.7% (inactive) | 94.2% (inactive) | 1.89% (inactive) | 92.3 | 94.2 | -2.89% (inactive) | 6% (inactive) |
| O=S(=O)(c1ccc(Br)s1)N1CCCCC1 | 96.5 | 97.5% (inactive) | 96.5% (inactive) | 89.5% (inactive) | 94% (inactive) | 2.88% (inactive) | 91.1 | 94 | -1.32% (inactive) | -2.13% (inactive) |
| Cc1nn(C)c(C)c1CNC(=O)c1cc2n(n1)C(C(F)(F)F)CC(c1cccs1)N2 (stereo not given) | 89.5 | 83% (inactive) | 89.5% (inactive) | 107% (inactive) | 112% (inactive) | 18.2% (inactive) | 93.9 | 112 | 0.41% (inactive) | 0.32% (inactive) |
| COC(=O)c1cc(OC)c(OC)cc1NC(=O)CCC1CCCC1 | 103 | 95% (inactive) | 103% (inactive) | 88.8% (inactive) | 102% (inactive) | -3.46% (inactive) | 106 | 102 | 0.39% (inactive) | 9.05% (inactive) |
| CCn1c(CC(=O)Nc2cccc(OC)c2)nnc1SCC(=O)Nc1nccs1 | 98 | 102% (inactive) | 98% (inactive) | 94.5% (inactive) | 101% (inactive) | 4.37% (inactive) | 97 | 101 | -7.6% (inactive) | -2.26% (inactive) |
| C/C(N)=C(/C#N)C(=O)CSc1nnc(Nc2cccc(C)c2)s1 | 114 | 79% (inactive) | 114% (inactive) | 77.5% (inactive) | 83.8% (inactive) | 7.75% (inactive) | 76 | 83.8 | -2% (inactive) | 0.65% (inactive) |
| COc1ccc(OC)c(NC(=O)CSc2nc3ccccc3c(=O)n2CCNC(C)=O)c1 | 118 | 108% (inactive) | 118% (inactive) | 95.4% (inactive) | 80.7% (inactive) | 64.1% (active) | 16.6 | 80.7 | -1.58% (inactive) | 0.32% (inactive) |
| Cc1cnnc2c1-c1nonc1CC2 | 94.5 | 102% (inactive) | 94.5% (inactive) | 87.4% (inactive) | 105% (inactive) | 15.2% (inactive) | 90.1 | 105 | -6.13% (inactive) | 2.74% (inactive) |
| CCN(CC)Cc1nc2c(c(=O)[nH]1)C1(CCCCC1)Cc1ccccc1-2 | 87 | 82.5% (inactive) | 87% (inactive) | 93.6% (inactive) | 72.8% (inactive) | -18.9% (inactive) | 91.7 | 72.8 | -5.07% (inactive) | 0.16% (inactive) |
| O=C1OCc2cc(NC(=O)C3CCCO3)ccc21 (stereo not given) | 92.5 | 122% (inactive) | 92.5% (inactive) | 101% (inactive) | 104% (inactive) | -0.78% (inactive) | 105 | 104 | 1.84% (inactive) | -1.83% (inactive) |
| Cn1c(C(=O)NCC2CCCO2)cc2c(=O)[nH]c3ccccc3c21 (stereo not given) | 81 | 98% (inactive) | 81% (inactive) | 108% (inactive) | 88.4% (inactive) | 4.57% (inactive) | 83.8 | 88.4 | -4.67% (inactive) | -7.05% (inactive) |
| CC(=O)c1ccc(NC(=O)c2noc3c2CCCCC3)cc1 | 126 | 88% (inactive) | 126% (inactive) | 114% (inactive) | 98% (inactive) | 17.3% (inactive) | 80.6 | 98 | -5.26% (inactive) | 0.73% (inactive) |
| O=C(CSC1=NC(=O)C(Cc2ccccc2)C(=O)N1)NC1CCCCC1 (stereo not given) | 100 | 118% (inactive) | 100% (inactive) | 87.8% (inactive) | 91.7% (inactive) | 8.56% (inactive) | 83.2 | 91.7 | -0.53% (inactive) | 23.1% (inactive) |
| CCOc1ccccc1N(C(=O)Cn1nnnc1-c1ccc(C)o1)C(CC)C(=O)NC(C)(C)C (stereo not given) | 88.5 | 105% (inactive) | 88.5% (inactive) | 120% (inactive) | 88.5% (inactive) | -14.7% (inactive) | 103 | 88.5 | 1.51% (inactive) | 4.6% (inactive) |
| Cc1cccc2cc(CN(Cc3nnnn3Cc3ccccc3)C3CCCC3)c(=O)[nH]c12 | 85 | 72.5% (inactive) | 85% (inactive) | 89.3% (inactive) | 72.9% (inactive) | 31.2% (inactive) | 41.7 | 72.9 | -1.18% (inactive) | -4.55% (inactive) |
